ChEMBL document CHEMBL1134691, “3-Phenyl-5-acyloxymethyl-2H,5H-furan-2-ones: synthesis and biological activity of a novel group of potential antifungal drugs” (2001)
In brackets after ≈: the same amount, converted by molar mass.

How the values were obtained:
Candida parapsilosis [1] = assay: Inhibition of Candida parapsilosis ATCC 22019 growth for 48 hours in vitro.; assay type: functional; details: Lodderomyces parapsilosis, ATCC 22019, 48 h; read-out: MIC
Method in brief: (§1)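 NCCLS M27-A broth microdilution in RPMI 1640 with L-glutamine and 0.165 M MOPS, pH 7.0. Isolates kept on Sabouraud dextrose agar. Inoculum 5 × 10^3 cfu/mL final. Compounds were diluted in DMSO (≤2% final) and tested in 2-fold dilutions of 1000–0.24 µmol/L. Incubation at 35 °C, OD540 read at 24 and 48 h. MIC = 80% growth inhibition versus control; assays run twice in duplicate.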

Trichosporon beigelii [2] = assay: Inhibition of Trichosporon beigelli 1188 for 48 hours in vitro.; assay type: functional; details: Trichosporon beigelii, 48 h; read-out: MIC
Method in brief: (§2)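 Microdilution following NCCLS M27-A. Medium: RPMI 1640 with L-glutamine, 0.165 M MOPS, pH 7.0. Final inoculum 5 × 10^3 cfu/mL. Compounds dissolved in DMSO, final ≤2%, serially halved from 1000 to 0.24 µmol/L. Incubated at 35 °C and read at 24 and 48 h. MIC defined as 80% inhibition of control growth; run twice in duplicate.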

Clavispora lusitaniae [3] = assay: Inhibition of Candida lusitaniae 2446/I growth for 48 hours in vitro.; assay type: functional; details: Clavispora lusitaniae, 48 h; read-out: MIC; method in brief: as §1
Lichtheimia corymbifera [4] = assay: In vitro inhibition of Absidia corymbifera 272 growth for 24 hours.; assay type: functional; details: Lichtheimia corymbifera, 24 h; read-out: MIC
Method in brief: (§3)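 Filamentous isolates tested by microdilution per NCCLS M27-A in RPMI 1640 plus L-glutamine, buffered with 0.165 M MOPS to pH 7.0. Final inoculum 5 × 10^3 cfu/mL. Compounds in DMSO (final ≤2%), 2-fold series over 1000–0.24 µmol/L. Plates held at 35 °C and read visually after 24 and 48 h. MIC taken as 80% inhibition of control growth; determined twice in duplicate.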

Candida tropicalis [5] = assay: Inhibition of Candida tropicalis 156 growth for 48 hours in vitro.; assay type: functional; details: Candida tropicalis, 48 h; read-out: MIC; method in brief: as §1
Candida albicans [6] = assay: Inhibition of Candida albicans ATCC 44859 growth for 48 hours in vitro.; assay type: functional; details: Candida albicans, ATCC 44859, 48 h; read-out: MIC; method in brief: as §1
Pichia kudriavzevii [7] = assay: Inhibition of Candida krusei E28 growth for 24 hours in vitro.; assay type: functional; details: Pichia kudriavzevii, 24 h; read-out: MIC; method in brief: as §1
[8] = Inhibition of Trichophyton mentagrophytes 445 growth for 120 hours in vitro.; assay type: functional, Arthroderma benhamiae; details: Trichophyton benhamiae, 120 h; read-out: MIC
Method in brief: (§4)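 Dermatophyte grown in MOPS-buffered (0.165 M, pH 7.0) RPMI 1640 containing L-glutamine, in an M27-A microdilution format. Inoculum 5 × 10^3 cfu/mL final. Compounds from DMSO stocks (≤2% final), 2-fold dilutions 1000–0.24 µmol/L. Incubated at 35 °C, growth judged visually at 72 and 120 h. MIC endpoint is 80% inhibition relative to control; measured twice in duplicate.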

Aspergillus fumigatus [9] = assay: Inhibition of Aspergillus fumigatus 231 growth for 48 hours in vitro.; assay type: functional; details: Aspergillus fumigatus, 48 h; read-out: MIC; method in brief: as §3
Candida tropicalis [10] = assay: Inhibition of Candida tropicalis 156 growth for 24 hours in vitro.; assay type: functional; details: Candida tropicalis, 24 h; read-out: MIC; method in brief: as §1
Candida parapsilosis [11] = assay: Inhibition of Candida parapsilosis ATCC 22019 growth for 24 hours in vitro.; assay type: functional; details: Lodderomyces parapsilosis, ATCC 22019, 24 h; read-out: MIC; method in brief: as §1
Nakaseomyces glabratus [12] = assay: Inhibition of Candida glabrata 20/I growth for 48 hours in vitro.; assay type: functional; details: Nakaseomyces glabratus, 48 h; read-out: MIC; method in brief: as §1
Nakaseomyces glabratus [13] = assay: Inhibition of Candida glabrata 20/I growth for 24 hours in vitro.; assay type: functional; details: Nakaseomyces glabratus, 24 h; read-out: MIC; method in brief: as §1
Pichia kudriavzevii [14] = assay: Inhibition of Candida krusei ATCC 6258 growth for 48 hours in vitro.; assay type: functional; details: Pichia kudriavzevii, ATCC 6258, 48 h; read-out: MIC; method in brief: as §1
[15] = Inhibition of Trichophyton mentagrophytes 445 growth for 72 hours in vitro.; assay type: functional, Arthroderma benhamiae; details: Trichophyton benhamiae, 72 h; read-out: MIC; method in brief: as §4
Lichtheimia corymbifera [16] = assay: In vitro inhibition of Absidia corymbifera 272 growth for 48 hours.; assay type: functional; details: Lichtheimia corymbifera, 48 h; read-out: MIC; method in brief: as §3
Clavispora lusitaniae [17] = assay: Inhibition of Candida lusitaniae 2446/I growth for 24 hours in vitro.; assay type: functional; details: Clavispora lusitaniae, 24 h; read-out: MIC; method in brief: as §1
Candida albicans [18] = assay: Inhibition of Candida albicans ATCC 90028 for 24 hours in vitro.; assay type: functional; details: Candida albicans, ATCC 90028, 24 h; read-out: MIC; method in brief: as §1
Pichia kudriavzevii [19] = assay: Inhibition of Candida krusei ATCC 6258 growth for 24 hours in vitro.; assay type: functional; details: Pichia kudriavzevii, ATCC 6258, 24 h; read-out: MIC; method in brief: as §1
Trichosporon beigelii [20] = assay: Inhibition of Trichosporon beigelli 1188 for 24 hours in vitro.; assay type: functional; details: Trichosporon beigelii, 24 h; read-out: MIC; method in brief: as §2
Candida albicans [21] = assay: Inhibition of Candida albicans ATCC 44859 growth for 24 hours in vitro.; assay type: functional; details: Candida albicans, ATCC 44859, 24 h; read-out: MIC; method in brief: as §1
Candida albicans [22] = assay: Inhibition of Candida albicans ATCC 90028 for 48 hours in vitro.; assay type: functional; details: Candida albicans, ATCC 90028, 48 h; read-out: MIC; method in brief: as §1
Pichia kudriavzevii [23] = assay: Inhibition of Candida krusei E28 growth for 48 hours in vitro.; assay type: functional; details: Pichia kudriavzevii, 48 h; read-out: MIC; method in brief: as §1
Aspergillus fumigatus [24] = assay: Inhibition of Aspergillus fumigatus 231 growth for 24 hours in vitro.; assay type: functional; details: Aspergillus fumigatus, 24 h; read-out: MIC; method in brief: as §3

Row | SMILES | MIC (Candida parapsilosis [1]) | MIC (Trichosporon beigelii [2]) | MIC (Clavispora lusitaniae [3]) | MIC (Lichtheimia corymbifera [4]) | MIC (Candida tropicalis [5]) | MIC (Candida albicans [6]) | MIC (Pichia kudriavzevii [7]) | MIC [8] | MIC (Aspergillus fumigatus [9]) | MIC (Candida tropicalis [10]) | MIC (Candida parapsilosis [11]) | MIC (Nakaseomyces glabratus [12]) | MIC (Nakaseomyces glabratus [13]) | MIC (Pichia kudriavzevii [14]) | MIC [15] | MIC (Lichtheimia corymbifera [16]) | MIC (Clavispora lusitaniae [17]) | MIC (Candida albicans [18]) | MIC (Pichia kudriavzevii [19]) | MIC (Trichosporon beigelii [20]) | other results
1 | CC(=O)OCC1C=C(c2cccc(Cl)c2)C(=O)O1 (stereo not given) | 7.81 µM (≈ 2.08 µg/mL) | 15.6 µM (≈ 4.17 µg/mL) | 7.81 µM (≈ 2.08 µg/mL) | 3.91 µM (≈ 1.04 µg/mL) | 15.6 µM (≈ 4.17 µg/mL) | 3.91 µM (≈ 1.04 µg/mL) | 7.81 µM (≈ 2.08 µg/mL) | 1.95 µM (≈ 0.52 µg/mL) | 3.91 µM (≈ 1.04 µg/mL) | 7.81 µM (≈ 2.08 µg/mL) | 7.81 µM (≈ 2.08 µg/mL) | 0.98 µM (≈ 0.261 µg/mL) | < 0.98 µM | 7.81 µM (≈ 2.08 µg/mL) | 1.95 µM (≈ 0.52 µg/mL) | 7.81 µM (≈ 2.08 µg/mL) | 3.91 µM (≈ 1.04 µg/mL) | 3.91 µM (≈ 1.04 µg/mL) | 3.91 µM (≈ 1.04 µg/mL) | 3.91 µM (≈ 1.04 µg/mL) | MIC (Candida albicans [21]): 0.98 µM (≈ 0.261 µg/mL); MIC (Candida albicans [22]): 7.81 µM (≈ 2.08 µg/mL); MIC (Pichia kudriavzevii [23]): 7.81 µM (≈ 2.08 µg/mL); MIC (Aspergillus fumigatus [24]): 1.95 µM (≈ 0.52 µg/mL)
2 | CC(=O)OCC1C=C(c2ccc(Cl)c(Cl)c2)C(=O)O1 (stereo not given) | 7.81 µM (≈ 2.35 µg/mL) | 7.81 µM (≈ 2.35 µg/mL) | 1.95 µM (≈ 0.587 µg/mL) | 15.6 µM (≈ 4.71 µg/mL) | 7.81 µM (≈ 2.35 µg/mL) | 3.91 µM (≈ 1.18 µg/mL) | 3.91 µM (≈ 1.18 µg/mL) | 0.98 µM (≈ 0.295 µg/mL) | 7.81 µM (≈ 2.35 µg/mL) | 3.91 µM (≈ 1.18 µg/mL) | 3.91 µM (≈ 1.18 µg/mL) | 0.98 µM (≈ 0.295 µg/mL) | 0.98 µM (≈ 0.295 µg/mL) | 7.81 µM (≈ 2.35 µg/mL) | 0.98 µM (≈ 0.295 µg/mL) | 15.6 µM (≈ 4.71 µg/mL) | 1.95 µM (≈ 0.587 µg/mL) | 3.91 µM (≈ 1.18 µg/mL) | 3.91 µM (≈ 1.18 µg/mL) | 1.95 µM (≈ 0.587 µg/mL) | MIC (Candida albicans [21]): 0.49 µM (≈ 0.148 µg/mL); MIC (Candida albicans [22]): 3.91 µM (≈ 1.18 µg/mL); MIC (Pichia kudriavzevii [23]): 3.91 µM (≈ 1.18 µg/mL); MIC (Aspergillus fumigatus [24]): 0.98 µM (≈ 0.295 µg/mL)
3 | O=C1OC(CO)C=C1c1cccc(Cl)c1 (stereo not given) | 1000 µM (≈ 225 µg/mL) | 1000 µM (≈ 225 µg/mL) | 1000 µM (≈ 225 µg/mL) | 125 µM (≈ 28.1 µg/mL) | > 1000 µM | 62.5 µM (≈ 14 µg/mL) | 1000 µM (≈ 225 µg/mL) | 15.6 µM (≈ 3.51 µg/mL) | 125 µM (≈ 28.1 µg/mL) | 500 µM (≈ 112 µg/mL) | 500 µM (≈ 112 µg/mL) | 62.5 µM (≈ 14 µg/mL) | 62.5 µM (≈ 14 µg/mL) | > 1000 µM | 15.6 µM (≈ 3.51 µg/mL) | 500 µM (≈ 112 µg/mL) | 250 µM (≈ 56.2 µg/mL) | 250 µM (≈ 56.2 µg/mL) | 1000 µM (≈ 225 µg/mL) | 250 µM (≈ 56.2 µg/mL) | MIC (Candida albicans [21]): 31.2 µM (≈ 7.02 µg/mL); MIC (Candida albicans [22]): 250 µM (≈ 56.2 µg/mL); MIC (Pichia kudriavzevii [23]): > 1000 µM; MIC (Aspergillus fumigatus [24]): 31.2 µM (≈ 7.02 µg/mL)
4 | OC(Cn1cncn1)(Cn1cncn1)c1ccc(F)cc1F [FLUCONAZOLE] | 4 µM (≈ 1.23 µg/mL) | 2 µM (≈ 0.613 µg/mL) | 1 µM (≈ 0.306 µg/mL) | > 128 µM | > 128 µM | 0.5 µM (≈ 0.153 µg/mL) | 16 µM (≈ 4.9 µg/mL) | 16 µM (≈ 4.9 µg/mL) | > 128 µM | 0.5 µM (≈ 0.153 µg/mL) | 2 µM (≈ 0.613 µg/mL) | 16 µM (≈ 4.9 µg/mL) | 4 µM (≈ 1.23 µg/mL) | 64 µM (≈ 19.6 µg/mL) | 8 µM (≈ 2.45 µg/mL) | > 128 µM | 1 µM (≈ 0.306 µg/mL) | 0.25 µM (≈ 0.0766 µg/mL) | 32 µM (≈ 9.8 µg/mL) | 1 µM (≈ 0.306 µg/mL) | MIC (Candida albicans [21]): 0.25 µM (≈ 0.0766 µg/mL); MIC (Candida albicans [22]): 1 µM (≈ 0.306 µg/mL); MIC (Pichia kudriavzevii [23]): 32 µM (≈ 9.8 µg/mL); MIC (Aspergillus fumigatus [24]): > 128 µM
5 | O=C1OC(CO)C=C1c1ccc(Br)cc1 (stereo not given) | 500 µM (≈ 135 µg/mL) | 500 µM (≈ 135 µg/mL) | 250 µM (≈ 67.3 µg/mL) | 250 µM (≈ 67.3 µg/mL) | 500 µM (≈ 135 µg/mL) | 62.5 µM (≈ 16.8 µg/mL) | 500 µM (≈ 135 µg/mL) | 15.6 µM (≈ 4.21 µg/mL) | 125 µM (≈ 33.6 µg/mL) | 250 µM (≈ 67.3 µg/mL) | 250 µM (≈ 67.3 µg/mL) | 125 µM (≈ 33.6 µg/mL) | 125 µM (≈ 33.6 µg/mL) | 1000 µM (≈ 269 µg/mL) | 15.6 µM (≈ 4.21 µg/mL) | 250 µM (≈ 67.3 µg/mL) | 250 µM (≈ 67.3 µg/mL) | 250 µM (≈ 67.3 µg/mL) | 500 µM (≈ 135 µg/mL) | 125 µM (≈ 33.6 µg/mL) | MIC (Candida albicans [21]): 31.2 µM (≈ 8.41 µg/mL); MIC (Candida albicans [22]): 250 µM (≈ 67.3 µg/mL); MIC (Pichia kudriavzevii [23]): 500 µM (≈ 135 µg/mL); MIC (Aspergillus fumigatus [24]): 62.5 µM (≈ 16.8 µg/mL)
